# According to ChEMBL document CHEMBL1153348, “Semi-synthetic analogs of pinitol as potential inhibitors of TNF-alpha cytokine expression in human neutrophils” (2009):
# Activity calls are given as the source filed them. No cut-off for these calls is given here.
# Tested on: not listed separately
# Experiment: Antiinflammatory activity in human neutrophils assessed as inhibition of LPS-induced intracellular TNFalpha expression at 1 ug/mL after 3 hrs by flow cytometry
# Assay type: functional, Neutrophil
# Set-up: scale not given: the % may be the effect or the level left
# Method in brief: (§1)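 Neutrophils were isolated from human blood: spun at 250g for 20 min, and the platelet-rich layer was discarded. The lower layer was spun at 1800g, and the buffy coat was layered on histopaque and spun at 700g. RBCs were lysed and the cells washed with PBS. Cells were given LPS plus compound for 3 h in a CO2 incubator, permeabilised, stained 30 min in the dark with conjugated anti-TNF-α mAb, and read by flow cytometry.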
row,Compound,Activity [%]
1,CO[C@H]1[C@H](OC(C)=O)[C@H]2OC(C)(C)O[C@H]2[C@@H]2OC(C)(C)O[C@H]12,42.58
2,CO[C@@H]1[C@@H](O)[C@@H](O)[C@H](O)[C@H](O)[C@H]1OC(=O)C(C)C,17.85
3,CO[C@H]1[C@H](O)[C@H]2OC(C)(C)O[C@H]2[C@@H]2OC(C)(C)O[C@@H]21,13.09
4,CO[C@H]1[C@H](OC)[C@H]2OC(C)(C)O[C@H]2[C@@H]2OC(C)(C)O[C@H]12,33.33
5,CO[C@H]1[C@H](Cl)[C@H]2OC(C)(C)O[C@H]2[C@@H]2OC(C)(C)O[C@@H]21,37.64
6,CO[C@@H]1[C@@H](O)[C@@H](O)[C@H](O)[C@H](O)[C@H]1OC,39.16
7,CCO[C@H]1[C@H](OC)[C@H]2OC(C)(C)O[C@H]2[C@@H]2OC(C)(C)O[C@H]12,38.4
8,CCCC(=O)O[C@H]1[C@H](OC(=O)CCC)[C@H](OC(=O)CCC)[C@@H](OC)[C@H](OC(=O)CCC)[C@H]1OC(=O)CCC,52.47
9,CO[C@@H]1[C@@H](O)[C@@H](O)[C@H](O)[C@H](O)[C@H]1OC(C)=O,2.28
10,CO[C@@H]1[C@@H](OC(C)=O)[C@@H](OC(C)=O)[C@H](O)[C@H](OC(C)=O)[C@H]1OC(C)=O,33.46
11,CCC(=O)O[C@H]1[C@H](OC(=O)CC)[C@H](OC(=O)CC)[C@@H](OC)[C@H](OC(=O)CC)[C@H]1OC(=O)CC,30.79
12,CO[C@@H]1[C@@H](OC(C)=O)[C@@H](OC(C)=O)[C@H](OC(C)=O)[C@H](OC(C)=O)[C@H]1OC(C)=O,33.46
13,CCCC(=O)O[C@H]1[C@H](OC)[C@H]2OC(C)(C)O[C@H]2[C@@H]2OC(C)(C)O[C@H]12,39.54
14,C=CCO[C@H]1[C@H](OC)[C@H]2OC(C)(C)O[C@H]2[C@@H]2OC(C)(C)O[C@H]12,34.98
15,CO[C@@H]1[C@@H](OC(=O)c2ccccc2)[C@@H](OC(=O)c2ccccc2)[C@H](OC(=O)c2ccccc2)[C@H](OC(=O)c2ccccc2)[C@H]1OC(=O)c1ccccc1,51.71
16,C=CCO[C@@H]1[C@@H](O)[C@@H](O)[C@H](O)[C@H](O)[C@H]1OC,29.65
17,CCC(=O)O[C@H]1[C@H](OC)[C@H]2OC(C)(C)O[C@H]2[C@@H]2OC(C)(C)O[C@H]12,32.14
18,CCC(=O)O[C@@H]1[C@@H](O)[C@@H](O)[C@H](O)[C@H](O)[C@H]1OC,20.91
19,CCO[C@@H]1[C@@H](O)[C@@H](O)[C@H](O)[C@H](O)[C@H]1OC,36.5
20,CO[C@H]1[C@H](OC(=O)C(C)C)[C@H]2OC(C)(C)O[C@H]2[C@@H]2OC(C)(C)O[C@H]12,20.65
21,CCCC(=O)O[C@@H]1[C@@H](O)[C@@H](O)[C@H](O)[C@H](O)[C@H]1OC,8.36
22,CO[C@H]1[C@H](OC(C)=O)[C@@H](OC(C)=O)[C@@H](OC(C)=O)[C@H](O)[C@@H]1OC(C)=O,1.14
23,CO[C@H]1[C@H](O)[C@@H](O)[C@@H](O)[C@H](O)[C@@H]1O [METHYLINOSITOL],30.03
24,CO[C@H]1C(=O)[C@H]2OC(C)(C)O[C@H]2[C@@H]2OC(C)(C)O[C@@H]21,50.57

# Tested on: not listed separately
# Experiment: Antiinflammatory activity in human neutrophils assessed as inhibition of LPS-induced intracellular TNFalpha expression at 10 ug/mL after 3 hrs by flow cytometry
# Assay type: functional, Neutrophil
# Set-up: scale not given: the % may be the effect or the level left
# Method in brief: as §1
row,Compound,Activity [%]
1,COc1ccc(C2CNC(=O)C2)cc1OC1CCCC1 (stereo not drawn) [ROLIPRAM],52.85

# Tested on: Neutrophil (Homo sapiens)
# Experiment: Antiinflammatory activity in human neutrophils assessed as inhibition of LPS-induced intracellular TNFalpha expression
row,Compound,Activity
1,CCCC(=O)O[C@H]1[C@H](OC(=O)CCC)[C@H](OC(=O)CCC)[C@@H](OC)[C@H](OC(=O)CCC)[C@H]1OC(=O)CCC,Active
2,CO[C@@H]1[C@@H](OC(=O)c2ccccc2)[C@@H](OC(=O)c2ccccc2)[C@H](OC(=O)c2ccccc2)[C@H](OC(=O)c2ccccc2)[C@H]1OC(=O)c1ccccc1,Active
3,CO[C@H]1C(=O)[C@H]2OC(C)(C)O[C@H]2[C@@H]2OC(C)(C)O[C@@H]21,Active
